Assay results gathered from unrelated publications.
ADORA2B: Adenosine receptor A2b (ADORA2B, Homo sapiens, UniProt P29275)
F12: Coagulation factor XII (F12, Homo sapiens, UniProt P00748)
CYP3A4: Cytochrome P450 3A4 (CYP3A4, Homo sapiens, UniProt P08684)

| target | test | test system | conditions | measurement | value | Structure (SMILES) |
| --- | --- | --- | --- | --- | --- | --- |
| ADORA2B | G protein activation, agonist | – | – | EC50 | 22 µM | CN(C)c1ncnc2c1ncn2[C@@H]1O[C@H](CO)[C@@H](O)[C@H]1O |
| Leucyl-cystinyl aminopeptidase (LNPEP, Homo sapiens, UniProt Q9UIQ6) | enzyme activity, inhibitor, fluorescence | – | – | IC50 | 0.157 µM | COc1ccc(-c2cc(OCC(=O)N(C)Cc3cccnc3C)nc(-n3nc(C)cc3C)n2)cc1 |
| Progesterone receptor (PGR, Homo sapiens, UniProt P06401) | ligand displacement, radioligand | – | – | IC50 | 0.069 µM | Oc1ccc2c(c1)CC[C@H](c1ccccc1)[C@@H]2c1ccc(OCCN2CCCC2)cc1 |
| F12 | enzyme activity, inhibitor, absorbance | – | pH 7.4 | IC50 | > 50 µM | O=c1oc(-c2cccnc2)nc2ccccc12 |
| ADORA2B | G protein activation, agonist | – | – | EC50 | 84 µM | CC(C)=CCNc1ncnc2c1ncn2[C@@H]1O[C@H](CO)[C@@H](O)[C@H]1O |
| Calcium/calmodulin-dependent protein kinase type II subunit gamma (CAMK2G, Homo sapiens, UniProt Q13555) | enzyme activity, inhibitor | – | – | IC50 | 189 µM | O=c1cc(-c2ccc(O)cc2)oc2c([C@@H]3OC[C@H](O)[C@H](O)[C@H]3O)c(O)c([C@@H]3O[C@H](CO)[C@@H](O)[C@H](O)[C@H]3O)c(O)c12 |
| F12 | enzyme activity, inhibitor, absorbance | – | pH 7.4 | IC50 | > 50 µM | O=c1oc(-c2ccco2)nc2ccccc12 |
| CYP3A4 | enzyme activity, inhibitor | human, liver microsomes | pH 7.4, testosterone probe | IC50 | 13.5 µM | COc1cc(O)c2c(c1)C(=O)c1cc(C)cc(O)c1C2=O |
| CYP3A4 | enzyme activity, inhibitor | human, liver microsomes | – | Ki | 24 µM | CO[C@]1(C(=O)N[C@@H](C)c2ccc(-n3cc(F)cn3)nc2)CC[C@H](c2nc(C)cc(Nc3cc(C)[nH]n3)n2)CC1 |
